For 17 compounds, inhibition, IC50 and RBA results are on record in ChEMBL document CHEMBL2040729, “Lead optimization of 17β-HSD1 inhibitors of the (hydroxyphenyl)naphthol sulfonamide type for the treatment of endometriosis” (J Med Chem, 2012).

Assay [1] deals with T1, 17-beta-hydroxysteroid dehydrogenase type 1 (Homo sapiens) (UniProt P14061).
T1 sequence (whole entry): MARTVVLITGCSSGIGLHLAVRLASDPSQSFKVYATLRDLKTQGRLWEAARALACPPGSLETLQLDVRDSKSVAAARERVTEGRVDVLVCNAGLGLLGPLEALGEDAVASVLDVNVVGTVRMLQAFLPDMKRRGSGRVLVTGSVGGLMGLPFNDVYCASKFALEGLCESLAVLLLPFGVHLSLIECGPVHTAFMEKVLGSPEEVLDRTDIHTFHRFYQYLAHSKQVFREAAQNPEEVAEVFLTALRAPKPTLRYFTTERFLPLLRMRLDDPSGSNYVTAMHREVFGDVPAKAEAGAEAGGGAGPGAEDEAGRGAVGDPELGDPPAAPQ
Briefly: Inhibition of human placenta cytosolic 17betaHSD1 using [3H]E1 as substrate at 10 nM after 10 mins by radioflow detection assay.

For assay [2], the target named is T2, 17-beta-hydroxysteroid dehydrogenase type 1 (Homo sapiens, UniProt P14061).
T2 sequence (P14061 whole entry): T1 sequence (whole entry)
Briefly: Inhibition of human placenta cytosolic 17betaHSD1 using [3H]E1 as substrate after 10 mins by radioflow detection assay. A digest of the protocol: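 Cytosolic 17β-HSD1 from fresh human placenta, obtained by ammonium sulfate precipitation. Incubated at 37 °C in 50 mM phosphate buffer with 20% glycerol and EDTA, with NADH 500 μM and compound (DMSO 1% final). Started with unlabeled + [3H]-E1 (500 nM final), stopped after 10 min with HgCl2, ether-extracted. E1/E2 quantified by radioflow HPLC as % conversion. At least three independent experiments.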

Assay [3] has as its target T3, 17-beta-hydroxysteroid dehydrogenase type 2 (Homo sapiens, UniProt P37059).
T3 sequence (P37059 whole entry): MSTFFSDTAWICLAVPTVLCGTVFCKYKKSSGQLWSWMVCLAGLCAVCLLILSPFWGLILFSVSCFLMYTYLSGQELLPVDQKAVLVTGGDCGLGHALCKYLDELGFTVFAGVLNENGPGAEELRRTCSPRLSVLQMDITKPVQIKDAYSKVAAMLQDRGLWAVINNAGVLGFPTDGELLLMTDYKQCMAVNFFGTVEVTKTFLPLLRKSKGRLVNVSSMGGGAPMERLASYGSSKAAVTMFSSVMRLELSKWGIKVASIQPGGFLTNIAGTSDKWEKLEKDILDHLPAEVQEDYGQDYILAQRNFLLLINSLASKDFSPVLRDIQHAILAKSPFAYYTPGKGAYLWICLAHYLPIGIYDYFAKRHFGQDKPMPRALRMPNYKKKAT
Briefly: Inhibition of human placenta microsomal 17betaHSD2 using [3H]E2 as substrate after 20 mins by radioflow detection assay. The method in brief:
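Microsomal (pellet) fraction of fresh human placenta incubated with NAD+ 1500 μM, compound, and unlabeled + [3H]-E2 (500 nM final) for 20 min at 37 °C. Stopped with 1 mM HgCl2, ether-extracted. Steroids separated by HPLC with radioflow detection, conversion computed. Mean of three determinations.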

Assay [4] is filed under the species Callithrix jacchus. Kind of assay: Inhibition of mormoset placenta cytosolic 17betaHSD1 using [3H]E1 as substrate at 50 nM after 10 mins by radioflow detection assay.
For assay [5], the species on record is Callithrix jacchus. Kind of assay: Inhibition of mormoset placenta microsomal 17betaHSD2 using [3H]E2 as substrate at 50 nM after 20 mins by radioflow detection assay.
Assay [6] deals with T4, Estrogen receptor (Homo sapiens) (UniProt P03372).
T4 sequence (whole entry): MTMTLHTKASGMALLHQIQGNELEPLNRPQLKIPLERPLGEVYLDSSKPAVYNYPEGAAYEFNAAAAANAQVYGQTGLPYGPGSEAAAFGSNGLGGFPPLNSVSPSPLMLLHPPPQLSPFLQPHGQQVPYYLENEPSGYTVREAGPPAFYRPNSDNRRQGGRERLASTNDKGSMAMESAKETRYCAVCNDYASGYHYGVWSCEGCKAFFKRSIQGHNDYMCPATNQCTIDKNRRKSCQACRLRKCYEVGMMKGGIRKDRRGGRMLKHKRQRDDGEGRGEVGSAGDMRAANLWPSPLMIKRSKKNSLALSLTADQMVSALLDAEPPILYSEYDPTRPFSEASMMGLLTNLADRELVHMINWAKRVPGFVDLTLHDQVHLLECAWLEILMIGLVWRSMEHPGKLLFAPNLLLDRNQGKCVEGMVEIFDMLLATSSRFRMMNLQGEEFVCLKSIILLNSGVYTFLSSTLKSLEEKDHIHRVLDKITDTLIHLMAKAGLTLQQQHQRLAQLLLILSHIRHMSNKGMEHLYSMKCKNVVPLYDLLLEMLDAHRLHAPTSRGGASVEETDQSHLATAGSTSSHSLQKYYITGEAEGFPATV
Kind of assay: Relative binding affinity to human recombinant ERalpha receptor using [3H]E2 as substrate after 1 hr by liquid scintillation counting relative to E2. The method in brief:
(§1)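 Recombinant human ERα or ERβ (0.25 pmol) incubated 1 h at rt with [3H]-E2 (10 nM) and compound in DMSO (5% final). Nonspecific binding defined with diethylstilbestrol 10 μM. Bound complex captured on hydroxyapatite, washed, resuspended in ethanol, counted by liquid scintillation. Concentrations displacing 50% of bound label compared with E2, which is set at 100%.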

The target in assay [7] is Estrogen receptor beta (Homo sapiens) (UniProt Q92731). Kind of assay: Relative binding affinity to human recombinant ERbeta receptor using [3H]E2 as substrate after 1 hr by liquid scintillation counting relative to E2. A digest of the protocol: as §1
Sequence of Estrogen receptor beta (Homo sapiens) (Q92731 whole entry): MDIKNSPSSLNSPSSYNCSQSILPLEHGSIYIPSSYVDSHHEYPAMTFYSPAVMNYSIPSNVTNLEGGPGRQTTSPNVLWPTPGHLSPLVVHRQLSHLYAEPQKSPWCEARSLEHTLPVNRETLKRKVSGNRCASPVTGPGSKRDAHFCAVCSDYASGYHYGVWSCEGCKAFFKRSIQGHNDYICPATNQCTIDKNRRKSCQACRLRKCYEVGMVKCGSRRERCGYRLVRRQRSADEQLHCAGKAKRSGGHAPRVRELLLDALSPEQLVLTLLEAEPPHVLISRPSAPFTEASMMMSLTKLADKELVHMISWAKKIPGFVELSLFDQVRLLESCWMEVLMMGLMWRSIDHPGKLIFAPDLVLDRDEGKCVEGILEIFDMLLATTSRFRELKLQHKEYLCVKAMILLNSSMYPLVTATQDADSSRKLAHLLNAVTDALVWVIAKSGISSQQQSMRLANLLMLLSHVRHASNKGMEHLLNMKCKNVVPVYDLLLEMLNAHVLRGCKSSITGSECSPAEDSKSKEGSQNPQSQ
Assay [8] has as its target T2, 17-beta-hydroxysteroid dehydrogenase type 1. Kind of assay: Inhibition of 17betaHSD1 in human T47D cells using [3H]E1 as substrate incubated for 30 mins prior to substrate addition measured after 30 mins by radioflow detection assay. The class given is cell-based. A digest of the protocol:
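T47D cells kept in RPMI 1640 with 10% FCS, glutamine, insulin-zinc, pyruvate, antibiotics. Seeded at 5 × 10^5 cells/well in DMEM with FCS, switched to serum-free DMEM after 24 h. Compound added in DMSO (1% final), 30 min preincubation at 37 °C, 5% CO2. Then unlabeled + [3H]-E1 (50 nM final) for 30 min. Steroids extracted into diethylether. Mean of three determinations.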

One may read the inhibition as the share of the control response that was lost under treatment. A low value points to little suppression. The IC50 is the concentration that gives 50% inhibition. A lower IC50 goes with higher potency. Turning to `O=[N+]([O-])c1cccc(S(=O)(=O)Nc2cccc(-c3c(O)ccc4cc(-c5cccc(O)c5)ccc34)c2)c1`, the inhibition is above 30% in assay [1], 16% in the assay listed under Callithrix jacchus [4] and 17% in the assay listed under Callithrix jacchus [5]. For the same compound, the IC50 is 20 nM in assay [2], 374 nM in assay [3] and 396 nM in assay [8]. The RBA in assay [6] and in assay [7] was below 0.1% each time.

For the compound `N#Cc1cccc(S(=O)(=O)Nc2cccc(-c3c(O)ccc4cc(-c5cccc(O)c5)ccc34)c2)c1`, the values for the inhibition (in assay [1]; in the assay filed under Callithrix jacchus [4]; in the assay filed under Callithrix jacchus [5]) were above 30%, 11% and below 10%, respectively. The IC50 turned out to be 30 nM in assay [2], 607 nM in assay [3] and 402 nM in assay [8]. The RBA in assay [6] and in assay [7] was below 0.1% each time.

As for `O=[N+]([O-])c1ccc(S(=O)(=O)Nc2cccc(-c3c(O)ccc4cc(-c5cccc(O)c5)ccc34)c2)c([N+](=O)[O-])c1`, the IC50 in assay [2] came out at 690 nM; in assay [3] it was 371 nM. Also, the figures for the inhibition in the assay filed under Callithrix jacchus [4] and in the assay listed under Callithrix jacchus [5] were 16% and 36%, respectively. Further, the RBA in assay [6] and in assay [7] was below 0.1% in each case.

With `O=S(=O)(Nc1cccc(-c2c(O)ccc3cc(-c4cccc(O)c4)ccc23)c1)c1ccc(F)cc1`, the values for the IC50 in assay [2], in assay [3] and in assay [8] were 53 nM, 834 nM and 637 nM, respectively. Further, the inhibition in the assay filed under Callithrix jacchus [4] stood at 24%; in the assay listed under Callithrix jacchus [5], 20%. For the same compound, the RBA in assay [6] and in assay [7] was below 0.1% each time.

Consider `O=S(=O)(c1ccccc1)n1ccc2ccc(-c3c(O)ccc4cc(-c5cccc(O)c5)ccc34)cc21`, for which the IC50 in assay [2] is 519 nM; in assay [3], 996 nM. In addition, the inhibition in the assay filed under Callithrix jacchus [4] was 14%; in the assay filed under Callithrix jacchus [5] it was 12%.

Regarding `O=S(=O)(Nc1cccc(-c2c(O)ccc3cc(-c4cccc(O)c4)ccc23)c1)c1ccc2ncccc2c1`, the inhibition in assay [1] is above 30%; in the assay filed under Callithrix jacchus [4], 38%; in the assay filed under Callithrix jacchus [5], 13%. The IC50 in assay [2] is 92 nM; in assay [3], 535 nM; in assay [8], 498 nM. In addition, the RBA in assay [6] and in assay [7] was below 0.1% each time.

As for `O=S(=O)(Nc1cccc(-c2c(O)ccc3cc(-c4cccc(O)c4)ccc23)c1)c1cccs1`, the results for the inhibition (in assay [1]; in the assay listed under Callithrix jacchus [4]; in the assay listed under Callithrix jacchus [5]) were above 30%, 25% and 18%, respectively. Moreover, the values for the half-maximal inhibitory concentration (IC50) in assay [2], in assay [3] and in assay [8] were 28 nM, 1100 nM and 316 nM, respectively. The RBA in assay [6] and in assay [7] was below 0.1% each time.

In the case of `Cc1cccc(S(=O)(=O)Nc2cccc(-c3c(O)ccc4cc(-c5cccc(O)c5)ccc34)c2)c1`, the results for the concentration for half-maximal inhibition (IC50) in assay [2], in assay [3] and in assay [8] were 33 nM, 446 nM and 440 nM, respectively. Further, the inhibition in the assay listed under Callithrix jacchus [4] is below 10%; in the assay filed under Callithrix jacchus [5], 11%. The RBA in assay [6] and in assay [7] was below 0.1% each time.

As to `O=S(=O)(Nc1cccc(-c2c(O)ccc3cc(-c4cccc(O)c4)ccc23)c1)c1ccc(O)cc1`, the figures for the concentration for half-maximal inhibition (IC50) in assay [2], in assay [3] and in assay [8] were 19 nM, 352 nM and 1010 nM, respectively. For the same compound, the figures for the inhibition in the assay filed under Callithrix jacchus [4] and in the assay filed under Callithrix jacchus [5] were below 10% and 30%, respectively. For the same compound, the RBA in assay [6] and in assay [7] was below 0.1% throughout.

As to `O=S(=O)(Nc1cccc(-c2c(O)ccc3cc(-c4cccc(O)c4)ccc23)c1)c1cccc(F)c1`, the figures for the inhibition (in assay [1]; in the assay listed under Callithrix jacchus [4]; in the assay filed under Callithrix jacchus [5]) were above 30%, below 10% and 33%, respectively. In addition, the IC50 in assay [2] was found to be 22 nM; in assay [3] it was 396 nM; in assay [8], 462 nM. Besides, the RBA in assay [6] and in assay [7] was below 0.1% each time.

Consider `O=S(=O)(Nc1cccc(-c2c(O)ccc3cc(-c4cccc(O)c4)ccc23)c1)c1ccc(Br)cc1OC(F)(F)F`, for which the figures for the inhibition (in assay [1]; in the assay filed under Callithrix jacchus [4]; in the assay filed under Callithrix jacchus [5]) were above 30%, below 10% and below 10%, respectively. Also, the 50% inhibitory concentration (IC50) in assay [2] amounted to 74 nM; in assay [3], 213 nM. The RBA in assay [6] and in assay [7] was below 0.1% each time.

With `CC(=O)Nc1ccc(S(=O)(=O)Nc2cccc(-c3c(O)ccc4cc(-c5cccc(O)c5)ccc34)c2)cc1`, the results for the IC50 in assay [2], in assay [3] and in assay [8] were 12 nM, 408 nM and 240 nM, respectively. For the same compound, the inhibition in the assay filed under Callithrix jacchus [4] was 31%; in the assay filed under Callithrix jacchus [5] it was below 10%. For the same compound, the RBA in assay [6] and in assay [7] was below 0.1% throughout.

Regarding `Cc1ccc(S(=O)(=O)Nc2cccc(-c3c(O)ccc4cc(-c5cccc(O)c5)ccc34)c2)cc1`, the IC50 in assay [2] is 35 nM; in assay [3], 367 nM; in assay [8], 633 nM. Further, the inhibition was below 10% in the assay filed under Callithrix jacchus [4] and 11% in the assay filed under Callithrix jacchus [5]. Further, the RBA in assay [6] and in assay [7] was below 0.1% throughout.

In the case of `O=S(=O)(c1ccccc1)n1ccc2c(-c3c(O)ccc4cc(-c5cccc(O)c5)ccc34)cccc21`, the 50% inhibitory concentration (IC50) in assay [2] was 32 nM; in assay [3], 391 nM; in assay [8], 1100 nM. Moreover, the figures for the inhibition in the assay listed under Callithrix jacchus [4] and in the assay listed under Callithrix jacchus [5] were 79% and 43%, respectively. Besides, the RBA in assay [6] and in assay [7] was below 0.1% in each case.

`Cc1ccccc1S(=O)(=O)Nc1cccc(-c2c(O)ccc3cc(-c4cccc(O)c4)ccc23)c1`: the figures for the half-maximal inhibitory concentration (IC50) in assay [2], in assay [3] and in assay [8] were 31 nM, 188 nM and 525 nM, respectively. Moreover, the inhibition was 20% in the assay filed under Callithrix jacchus [4] and below 10% in the assay filed under Callithrix jacchus [5]. The RBA in assay [6] and in assay [7] was below 0.1% throughout.

For `N#Cc1ccc(S(=O)(=O)Nc2cccc(-c3c(O)ccc4cc(-c5cccc(O)c5)ccc34)c2)cc1`, the half-inhibitory concentration (IC50) in assay [2] amounted to 25 nM; in assay [3], 825 nM; in assay [8], 555 nM. For the same compound, the inhibition in the assay listed under Callithrix jacchus [4] is 25%; in the assay filed under Callithrix jacchus [5], 30%. The RBA in assay [6] and in assay [7] was below 0.1% throughout.

Take `O=S(=O)(Nc1cccc(-c2c(O)ccc3cc(-c4cccc(O)c4)ccc23)c1)c1ccccc1F`: the IC50 was 29 nM in assay [2], 749 nM in assay [3] and 429 nM in assay [8]. Further, the results for the inhibition in the assay listed under Callithrix jacchus [4] and in the assay filed under Callithrix jacchus [5] were 19% and below 10%, respectively. The RBA in assay [6] and in assay [7] was below 0.1% throughout.
